Results published in article PMC2993511 (Biochemical pharmacology, 2010).
Entries after “also recorded” stand apart in the source; their conditions may differ.

Assays:
Naïve CHO cells = assay: [35S]GTPγS binding in naïve CHO cells; format: biochemical, Chinese hamster; conditions: not transfected with MOR or DOR, data not shown
Procedure, shortened: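 Untransfected CHO cell membranes, a receptor-free control. Tested with 0.1 nM [35S]GTPγS and 3 μM GDP in HEPES pH 7.4 buffer at 30°C. Extract and DAMGO were added. Nonspecific binding was subtracted using 10 μM unlabeled GTPγS. Read-out was filtration plus scintillation counting.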

DOR [1] = molecular target: T1, DOR (Homo sapiens, UniProt P41143); assay: Receptor binding assay, displacement of [3H]deltorphin
MOR [2] = molecular target: T2, MOR (Homo sapiens, UniProt P35372); assay: Receptor binding assay, displacement of [3H]DAMGO
DOR [3] = molecular target: T1, DOR; assay: [35S]GTPγS binding assay, CHO-DOR membranes; format: biochemical
MOR [4] = molecular target: T2, MOR; assay: [35S]GTPγS binding assay, CHO-MOR membranes; format: biochemical
Procedure, shortened: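 Human MOR stably expressed in CHO cells (G418 selection); membranes homogenised on ice and spun at 20,000 g. 20 μg protein incubated with 0.1 nM [35S]GTPγS, 3 μM GDP, Mg2+ and Na+ in HEPES pH 7.4, 1 hr, 30°C. DAMGO was the positive control. Nonspecific binding was taken with 10 μM unlabeled GTPγS. Filter-bound radioactivity was counted and expressed as percent stimulation above basal.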

T2 sequence (P35372 whole entry): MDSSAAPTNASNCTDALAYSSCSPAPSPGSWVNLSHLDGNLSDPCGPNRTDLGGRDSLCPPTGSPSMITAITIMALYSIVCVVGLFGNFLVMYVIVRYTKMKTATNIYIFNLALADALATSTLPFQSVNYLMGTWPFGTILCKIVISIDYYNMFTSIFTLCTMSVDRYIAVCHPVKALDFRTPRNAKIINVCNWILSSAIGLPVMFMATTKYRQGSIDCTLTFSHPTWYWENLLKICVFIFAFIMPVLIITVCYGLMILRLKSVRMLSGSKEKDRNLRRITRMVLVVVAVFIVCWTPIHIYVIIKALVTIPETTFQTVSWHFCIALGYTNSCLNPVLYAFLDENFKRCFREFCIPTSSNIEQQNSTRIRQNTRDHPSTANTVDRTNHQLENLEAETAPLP
T1 sequence (P41143 whole entry): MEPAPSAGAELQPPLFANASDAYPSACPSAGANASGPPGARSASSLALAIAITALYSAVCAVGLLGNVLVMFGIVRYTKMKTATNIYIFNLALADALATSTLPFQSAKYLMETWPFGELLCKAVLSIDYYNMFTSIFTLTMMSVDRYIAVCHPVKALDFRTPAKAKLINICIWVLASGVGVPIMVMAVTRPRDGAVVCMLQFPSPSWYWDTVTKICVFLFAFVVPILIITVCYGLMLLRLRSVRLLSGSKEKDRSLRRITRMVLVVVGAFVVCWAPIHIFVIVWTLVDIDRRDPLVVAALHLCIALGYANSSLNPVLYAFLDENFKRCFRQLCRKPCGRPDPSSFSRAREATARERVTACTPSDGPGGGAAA

Molecule: C=CCN1C[C@H](C)N([C@H](c2ccc(C(=O)N(CC)CC)cc2)c2cccc(OC)c2)C[C@H]1C [SNC-80]
- stimulation of [35S]GTPγS binding in naïve CHO cells (Naïve CHO cells): not stimulated

Molecule: O=c1cc(-c2ccc(O)cc2)oc2cc(O)cc(O)c12 [apigenin]
- IC50 (DOR [1]): > 50 µM
- IC50 (MOR [2]): 35.8 ± 7.81 µM
- Ki (MOR [2]): 16.2 ± 3.16 µM

Molecule: COc1ccc(-c2oc3cc(OC)c(OC)c(O)c3c(=O)c2OC)cc1O [casticin]
- IC50 (DOR [1]): 2.05 ± 0.631 µM
- Ki (DOR [1]): 1.29 ± 0.44 µM
- EC50 (DOR [3]): 15.3 ± 6.32 µM
- Emax (DOR [3]; read-out: DOR Emax, stimulation of [35S]GTPγS binding): 74.6 ± 18.2%
- activation of MOR (MOR [4]): did not activate
- IC50 (MOR [2]): 2.84 ± 0.707 µM
- Ki (MOR [2]): 1.14 ± 0.167 µM

Molecule: COc1c(-c2ccc(O)cc2)oc2cc(O)cc(O)c2c1=O [isokaempferide]
- IC50 (DOR [1]): 22.8 ± 14 µM
- Ki (DOR [1]): 12.9 ± 7.92 µM
- affinity for MOR (MOR [2]): no significant affinity

Molecule: O=c1cc(-c2ccc(O)c(O)c2)oc2cc(O)cc(O)c12 [luteolin]
- IC50 (DOR [1]): 16.8 ± 4.87 µM
- Ki (DOR [1]): 9.53 ± 2.73 µM
- IC50 (MOR [2]): 43.3 ± 13.2 µM
- Ki (MOR [2]): 13.4 ± 4.06 µM

Molecule: N,N-diallyl-Tyr-Aib-Aib-Phe-Leu-OH [ICI 174,864, reference compound]
- effect on casticin stimulated [35S]GTPγS binding (DOR [3]; casticin 10 and 50 μM, ICI 174,864 10 μM): inhibited; also recorded: blocked

Molecule: [D-Ala^2,N-MePhe^4-Glyol^5]enkephalin [DAMGO]
- stimulation of [35S]GTPγS binding in naïve CHO cells (Naïve CHO cells): not stimulated
